Source: PubChem BioAssay (several laboratories)
Diaphorase inh – diaphorase inhibition or chemical oxidation counter-screen. diaphorase resazurin-to-resorufin fluorescence, NADH, 16 min; bacterial (C. kluyveri) enzyme, not human. inhibition, % at 20 µM. 190,000 tested, 0.69% active;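 active means primary screen inhibition at 20 µM above a set limit, cut at about 50% in these data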;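 further: plate controls were DMSO with full reaction for no effect and wells lacking NADH for full effect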
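Assay system: diaphorase enzyme from Clostridium kluyveri. Quantity: enzyme working solution with 0.14 U/mL diaphorase. Schedule: reaction incubation of 16 min at room temperature. Technique: resorufin fluorescence, excitation 544 nm, emission 590 nm. Controls: No-NADH positive control and DMSO neutral control.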
G6PDH CS – L. mesenteroides G6PDH inhibition counter-screen; Purified L. mesenteroides G6PDH, diaphorase/resazurin coupled fluorescence, 45 min; inhibition, % at 5 µM; 200,000 tested, 0.12% active; AID 1020
PfG6PD inh – PfG6PD (Plasmodium falciparum) enzyme inhibition | PfGluPho enzyme, NADPH resazurin-diaphorase fluorescence | inhibition, % at 20 µM | 350,000 tested, 0.78% active;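 active means inhibition reaching at least a set limit at 20 µM in the primary screen, cut at about 59% in these data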;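 further: 0% = DMSO wells with substrate and 100% = DMSO wells lacking glucose-6-phosphate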
DTT redox prof – compounds producing H2O2 with reducing agent – biochemical, NIH compound library profiling, artefact control for MLSCN library redox annotation, primary screen | activation, % at 10 µM | 200,000 tested, 0.03% active | DTT-dependent redox cycling H2O2, phenol red/HRP absorbance; 100% = 100 µM peroxide control, 0% = buffer;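 active means activation of at least 50% relative to the plate's high and low controls in the primary single-dose screen; inactive means activation below 50%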;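 further: compound incubated with DTT at 0.8 mM final as the reducing agent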
Diaph act CS – counter-screen for diaphorase-based assays: diaphorase activators and chemical reducers; Diaphorase/resazurin coupled assay, resorufin fluorescence, 16 min; hits give high values; 1 = vehicle wells, 0 = NADH-free wells; activation factor at 20 µM; 190,000 tested, 0.005% active; AID 1229;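 active means diaphorase activity raised at least twofold by the compound at 20 µM; inactive means activation factor below 2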
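System – purified diaphorase enzyme from Clostridium kluyveri · Input – enzyme 0.07 U/mL final · Also added – final NADH 0.114 mM, resazurin 0.1 mM · Measured by – fluorescence of resorufin, 544 nm excitation, 590 nm emission · Timing – 16 min enzyme reaction, ambient temperature · Measure – resorufin increase flagging diaphorase activators or reducers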
Lmaj promast – inhibitors of Leishmania major promastigote growth; Leishmania major promastigotes, resazurin fluorescence viability; inhibition, % at 10 µM; 200,000 tested, 9% active; AID 1063;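 further: promastigotes grown with compound for 44 hours at 28 °C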
An asterisk follows results filed as active. Many of the other results were omitted from the sample, so hits are more common in it than they were. Unless noted, no stated cut-off is given here; in the data, active means inhibition above about 50%; inactive means the rest.

What do the screens show for `Cc1cc(C(=O)Nc2cccc3ccccc23)oc1C`?
PfG6PD inh: 20

What do the screens show for `COc1ccc(NC(=O)CCC(=O)c2cccs2)c(OC)c1`?
PfG6PD inh: 9

How did COc1ccc(-c2csc(-c3cccnc3)n2)cc1C do in these assays?
Diaphorase inh: 9; G6PDH CS: 10; PfG6PD inh: 18; DTT redox prof: -1; Diaph act CS: 0.9; Lmaj promast: 80*

What do the screens show for `COc1ccc(NC(C)C(=O)Nc2cc(C(F)(F)F)ccc2N2CCOCC2)c(OC)c1` (stereo not given)?
Diaphorase inh: 20; G6PDH CS: 11; PfG6PD inh: 17; DTT redox prof: 0; Diaph act CS: 0.8; Lmaj promast: 72*

How did COc1ccc(C)cc1S(=O)(=O)N(C)CC(=O)Nc1ccc2c(c1)OCO2 do in these assays?
Diaphorase inh: 9; G6PDH CS: -24; PfG6PD inh: 6; DTT redox prof: -1; Diaph act CS: 0.9; Lmaj promast: 5

Results for NS(=O)(=O)c1ccc(NC(=O)NC2CC(=O)N(c3ccc4c(c3)OCCO4)C2)cc1 (stereo not given) ?
PfG6PD inh: 8

Results for COc1ccc(N2CCN(c3nc(-c4cccs4)nc4ccccc34)CC2)cc1 ?
Diaphorase inh: 15; G6PDH CS: 0; PfG6PD inh: 19; DTT redox prof: 0; Diaph act CS: 0.9; Lmaj promast: 36

How did CCOC(=O)C1CCN(CC(O)COCc2ccccc2)CC1 (stereo not given) do in these assays?
PfG6PD inh: 8

How did COC(=O)c1ccccc1NC(=O)NCc1c(C)nn(C)c1C do in these assays?
Diaphorase inh: -3; G6PDH CS: 7; PfG6PD inh: -5; DTT redox prof: 0; Diaph act CS: 1; Lmaj promast: 0

What do the screens show for `O=C(Nc1ccc2c(c1)CCC2)c1ccc(F)cc1`?
Diaphorase inh: 11; G6PDH CS: -13; PfG6PD inh: 32; DTT redox prof: 1; Diaph act CS: 0.9; Lmaj promast: -1

How did CC(Cc1ccccc1)N1CCCC1=O (stereo not given) do in these assays?
PfG6PD inh: 18

What do the screens show for `CCN1C(=C(C#N)C#N)C=Cc2cc(C)ccc21`?
Diaphorase inh: 9; G6PDH CS: 1; PfG6PD inh: 22; DTT redox prof: 0; Diaph act CS: 0.9; Lmaj promast: 0

Results for COc1cc(C(=O)O)cc(NC(=O)c2cccs2)c1OC ?
Diaphorase inh: 26; G6PDH CS: 15; PfG6PD inh: -22; DTT redox prof: 0; Diaph act CS: 0.7; Lmaj promast: 26

Results for CC(C)(C)c1ccc(NC(=S)NCc2cccs2)cc1 ?
Diaphorase inh: 11; G6PDH CS: -4; PfG6PD inh: -11; DTT redox prof: 0; Diaph act CS: 0.9; Lmaj promast: 14

What do the screens show for `CC(C)CC(=O)NC(=S)Nc1ccc(S(=O)(=O)N2CCN(C)CC2)cc1`?
Diaphorase inh: 14; G6PDH CS: 20; PfG6PD inh: -14; DTT redox prof: 0; Diaph act CS: 0.9; Lmaj promast: 67*

How did CCCCNCCCOc1cccc(Cl)c1Cl do in these assays?
Diaphorase inh: 6; G6PDH CS: 4; PfG6PD inh: -17; DTT redox prof: 0; Diaph act CS: 0.9; Lmaj promast: 100*

Results for CC1CCN(CC(O)COc2cccc(F)c2)CC1 (stereo not given) ?
Diaphorase inh: 13; G6PDH CS: 10; PfG6PD inh: -3; DTT redox prof: -3; Diaph act CS: 0.9; Lmaj promast: 66*

What do the screens show for `Cc1cc(C)nc(/N=C(\N)Nc2ccc(OCCC(C)C)cc2)n1`?
PfG6PD inh: 9

What do the screens show for `COc1nc(N/N=C/c2cc3c(cc2Br)OCO3)nc(N2CCOCC2)n1`?
Diaphorase inh: 17; G6PDH CS: -4; PfG6PD inh: 22; DTT redox prof: -4; Diaph act CS: 0.8; Lmaj promast: 11

How did COc1cc(/C=C2\C(=O)N(CCC#N)N=C2C)ccc1OCC(=O)Nc1ccccc1 do in these assays?
Diaphorase inh: 18; G6PDH CS: 3; PfG6PD inh: 17; DTT redox prof: 0; Diaph act CS: 0.8; Lmaj promast: 60*

What do the screens show for `N#CCOc1nc(N2CCCC2)nc(N2CCCC2)n1`?
Diaphorase inh: -1; G6PDH CS: 3; PfG6PD inh: -2; DTT redox prof: 0; Diaph act CS: 1; Lmaj promast: 97*

What do the screens show for `Cc1cccc(C)c1NC(=O)COC(=O)CCc1c[nH]c2ccccc12`?
PfG6PD inh: 3

How did O=C(NCCc1ccncc1)Nc1ccc(Cl)c(Cl)c1 do in these assays?
Diaphorase inh: -1; G6PDH CS: -2; PfG6PD inh: 1; DTT redox prof: -2; Diaph act CS: 1; Lmaj promast: 96*

How did COc1cc(C(=O)OCc2csc(CC(=O)Nc3ccccc3C)n2)ccc1OCC(C)C do in these assays?
PfG6PD inh: 15

What do the screens show for `c1ccc(-[n+]2nc(Nc3cccc4ccccc34)sc2-c2c3ccccc3cc3ccccc23)cc1`?
PfG6PD inh: 83*

What do the screens show for `Cc1ccc(NC(=O)C2CCN(S(=O)(=O)c3c(C)noc3C)CC2)cc1C`?
Diaphorase inh: 1; G6PDH CS: 10; PfG6PD inh: 0; DTT redox prof: 0; Diaph act CS: 1; Lmaj promast: 99*

What do the screens show for `COc1ccc(N=C2SC(CC(=O)Nc3ccc(OC)cc3OC)C(=O)N2C)cc1` (stereo not given)?
Diaphorase inh: 12; G6PDH CS: -7; PfG6PD inh: 6; DTT redox prof: 3; Diaph act CS: 0.9; Lmaj promast: 44

Results for Cc1cc(Cl)c(S(=O)(=O)N2CCCCCC2)cc1OCC(N)=O ?
Diaphorase inh: -3; G6PDH CS: 8; PfG6PD inh: 0; DTT redox prof: 2; Diaph act CS: 1; Lmaj promast: 67*

What do the screens show for `CN(C)CCCN1C(=O)c2cccc3c(Br)ccc(c23)C1=O`?
Diaphorase inh: 14; G6PDH CS: -2; PfG6PD inh: 8; DTT redox prof: 0; Diaph act CS: 0.9; Lmaj promast: 100*

What do the screens show for `N=c1n(CCO)c2ccccc2n1Cc1ccccc1Cl`?
Diaphorase inh: 6; G6PDH CS: 10; PfG6PD inh: -26; DTT redox prof: 0; Diaph act CS: 0.9; Lmaj promast: 6

What do the screens show for `COc1cccc(-c2nc(NCC3CCCO3)c3ccccc3n2)c1O` (stereo not given)?
Diaphorase inh: 20; G6PDH CS: 2; PfG6PD inh: 43; DTT redox prof: -4; Diaph act CS: 0.8; Lmaj promast: 35
